OXTR agonist = activates the human oxytocin receptor; CHO-OTR cells, Fluo-8 calcium fluorescence; normalized: DMSO 0%, oxytocin 100%; activation, % at 3 µM; 320,000 tested, 0.32% active; AID 2435;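 active means activation above the mean of all tested compounds plus 3 SD, cutoff set per screening run, cut at about 20% in these data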;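 further: peak over basal fluorescence ratio from a 100 s FLIPR kinetic read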
V1aR counter = activates human V1a receptor in oxytocin agonist counter-screen; CHO-V1R cells, Fluo-8 calcium fluorescence, agonist mode; 0% DMSO, 100% 3 nM vasopressin; activation, % at 3 µM; 320,000 tested, 0.25% active; AID 2797;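 active means activation above the mean activation of all tested compounds plus 3 SD, per screening run, cut at about 20% in these data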;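 further: signal is peak over basal fluorescence ratio across a 100 second FLIPR read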
CHRM4 PAM = potentiates acetylcholine response at human M4 receptor; P08173; CHO-K1 hM4/Gqi5, Fluo-8 calcium fluorescence, ACh EC20; 0% = ACh EC20, 100% = maximal ACh; activation, % at 3 µM; 360,000 tested, 0.4% active;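 active means activation above its plate's cutoff, the mean activation of sample wells plus 3 SD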
Target sequence (P08173 whole entry, looked up): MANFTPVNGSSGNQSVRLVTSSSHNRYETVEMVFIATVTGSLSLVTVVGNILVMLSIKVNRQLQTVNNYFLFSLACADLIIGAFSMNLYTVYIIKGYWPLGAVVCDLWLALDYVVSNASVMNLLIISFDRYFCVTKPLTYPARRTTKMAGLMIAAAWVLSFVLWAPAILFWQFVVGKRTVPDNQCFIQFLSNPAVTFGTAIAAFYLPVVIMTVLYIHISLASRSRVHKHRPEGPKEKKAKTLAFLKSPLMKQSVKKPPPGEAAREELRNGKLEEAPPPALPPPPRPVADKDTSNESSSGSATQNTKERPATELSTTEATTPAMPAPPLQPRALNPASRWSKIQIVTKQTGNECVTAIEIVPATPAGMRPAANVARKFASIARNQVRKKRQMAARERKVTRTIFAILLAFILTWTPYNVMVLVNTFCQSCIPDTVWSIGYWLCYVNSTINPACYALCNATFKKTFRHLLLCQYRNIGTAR
CHRM4 antagonist = CHRM4 antagonism in calcium assay. CHO-hM4 cells, ACh EC80, Fluo-8 calcium fluorescence. AID 624125. 360,000 tested, 0.73% active. P08173. inhibition, % at 3 µM;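 active means inhibition above its plate's cutoff, the mean inhibition of sample wells plus 3 SD, cut at about 27% in these data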;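 further: 0% = acetylcholine EC80 with DMSO and 100% = DMSO without agonist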
OXTR potentiate = human OXTR potentiation; P30559; activation, % at 3 µM; CHO-OTR cells, Fluo-8 calcium fluorescence, potentiator mode; 0% = oxytocin EC15, 100% = EC100; 320,000 tested, 0.061% active; AID 2445;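 active means activation above that plate's cutoff, the mean activation of tested compounds plus 3 SD, cut at about 6.6% in these data, passing the limit was not always enough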;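 further: 100% uses oxytocin at 75 nM as the full agonist control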
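Material: human OTR in CHO cells. Compound: 3.0 µM, one dose. Timing: compound 6 min at room temperature before oxytocin, 100 s read. Evaluation: % activation of max/min ratio relative to oxytocin controls. Replication: single well per compound, singlicate. Signal: Fluo-8 calcium dye fluorescence.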
M4 ag = CHRM4 agonism in calcium assay; P08173; CHO-K1 hM4/Gqi5, Fluo-8 calcium fluorescence; vehicle 0%, full acetylcholine response 100%; activation, % at 3 µM; 360,000 tested, 0.14% active;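 active means activation above the run mean over all test wells plus 3 SD, cut at about 32% in these data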;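 further: peak over basal fluorescence ratio per well then scaled between controls; 0% = DMSO wells and 100% = acetylcholine at EC100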
* marks the source's active call; other numbers are inactive results; . = no result given; + = active, no number. This is a sample that favours compounds with a hit; in the whole collection about 1.5% have one here.

SMILES	OXTR agonist	V1aR counter	CHRM4 PAM	CHRM4 antagonist	OXTR potentiate	M4 ag
C[N+]1(C)CCC(OC(=O)C(O)(c2ccccc2)C2CCCC2)C1 (stereo unspecified)	0	0	-16	99*	0	0
Nc1c(C(=O)O)sc2nc3c(cc12)CCCC3	0	-1	4	4	-11	0
O=C(COC(=O)c1ccc(F)c(S(=O)(=O)N2CCOCC2)c1)NCCc1ccccc1	1	4	21*	-28	-6	2
CC(C)(C)OC(=O)N1CCC[C@H]1c1nnc(SCc2ccc(Cl)cc2)o1	-3	0	21	-16	-9	1
Cc1noc(C)c1S(=O)(=O)NCCN1CCN(c2ccccc2)CC1	0	0	17*	-12	-7	4
CCCCNC(=S)Nc1cc([N+](=O)[O-])ccc1C	4	2	-1	0	-7	7
N#Cc1cc(C(=O)c2ccccc2O)cn(-c2nccs2)c1=O	90*	55*	-16	36*	-12	71*
CCC(C)NCC(=O)Nc1ccc(S(N)(=O)=O)cc1 (stereo unspecified)	-1	0	-5	-4	-4	12
CCCCCCCCCCn1c2c(c(=N)c3c1CCC3)CCC2	1	1	-28	28*	-21	8
COc1ccc(Nc2c(-c3ccc(F)cc3)nc3nc(C)cc(C)n23)cc1	.	.	2	3	.	-2
O=c1ccc2c(-c3ccccc3)c3ccc(O)cc3oc-2c1	850*	+	-23	86*	-25	+
CCOCCCNC(=O)C(NC(=O)Cc1cccs1)c1ccc(C)cc1 (stereo unspecified)	2	0	21*	-4	4	0
CC1(C(=O)NCc2cccc3ccccc23)CCN1C(=O)Cc1ccc(-c2ccccc2)cc1 (stereo unspecified)	.	.	-6	21	.	11
CCN(CC)CCNC(=O)c1ccc(NC(=O)c2cccc(S(=O)(=O)N3CCCCCC3)c2)cc1	.	.	-15	79*	.	1
Cc1ccccc1N1CC(=O)N(c2ccccc2C)CC1=O	1	0	20*	9	-3	2
CCN1C(=O)[C@H]2[C@@H](c3ccc(C)cc3)N3C(=O)N(c4ccc(C)cc4)C(=O)[C@@]3(Cc3ccccc3)[C@H]2C1=O	-1	0	18	-25	-6	5
CC(C)N(Cc1ccccc1)C(=O)COC(=O)c1c(F)cccc1F	-1	-1	5	-16	6	5
CNC(=O)c1cc(C(=O)c2ccc(C(F)(F)F)cc2)c[nH]1	3	5	-16	43*	-15	4
C[N+]1(CC(O)c2ccccc2)CCCCCC1 (stereo unspecified)	0	1	-7	12	-10	1
Cc1cc(NC(=O)c2csc([C@@H]3O[C@H](CO)[C@H](O)[C@H](O)[C@H]3O)n2)n(C)n1	.	.	-1	-3	.	0
CCN(CC)c1nc2cc(C)ccc2cc1/C=C(\C#N)C(N)=O	0	3	5	-11	-13	1
COc1cc(NC(=O)c2cccs2)c(OC)cc1NC(=O)CCn1nnc2ccccc21	0	1	-12	-5	-3	8
CC(C)Cc1ccc(C(C)C(=O)Nc2ccc(O)cc2)cc1 (stereo unspecified)	50*	44*	-20	34*	-20	79*
COC(=O)c1[nH]c2c(c1C)C(=O)CC(c1cc(OC)ccc1OC)C2 (stereo unspecified)	-1	2	4	-9	-3	4
CCCc1ccc(C(C)NC(=S)NCc2ccc(F)cc2)cc1 (stereo unspecified)	21*	21*	-15	25	-17	29
SMILES	OXTR agonist	V1aR counter	CHRM4 PAM	CHRM4 antagonist	OXTR potentiate	M4 ag
CC1(c2ccc(OC(F)F)cc2)NC(=O)N(CC(=O)Nc2cccc(F)c2)C1=O (stereo unspecified)	53*	31*	-23	26*	-16	98*
CC(C)(C)NC(=O)C(C1CC1)n1c(-c2ccccc2)nc2ccccc21 (stereo unspecified)	.	.	24*	0	.	3
O=C(O)c1cc(-c2cccs2)[nH]n1	0	1	28*	-4	-4	2
COc1ccc(-n2nc(C(=O)NCC(=O)NCCCN3CCCCCC3)c3ccccc3c2=O)cc1Cl	-1	-2	-21	32*	-21	1
CCOC(=O)CC1COCCN1C(=O)c1ccc2oc(Cc3ccccc3)nc2c1 (stereo unspecified)	0	8	-3	5	1	1
CCCCC[C@H]1CN(Cc2ccccc2)C(=O)[C@@H]1CC(=O)NCc1ccc(OC)cc1	-2	2	9	-2	0	5
O=C(OCc1nnc(-c2ccccc2)o1)C1CC(=O)N(CCc2ccccc2)C1 (stereo unspecified)	0	1	25*	-10	-7	4
O=C1CCC2c3[nH]c4ccccc4c3CCN12 (stereo unspecified)	.	.	-2	3	.	1
CCn1c(SCC(=O)N(Cc2ccccc2)C2CCS(=O)(=O)C2)nc2ccccc2c1=O (stereo unspecified)	-1	1	31*	-6	-7	-1
COc1ccc(-c2ccccc2)cc1NC(=O)[C@@H]1O[C@H](CO)[C@H](O)[C@H](O)[C@H]1O	.	.	4	-4	.	1
O=C(Sc1cccc2cccnc12)c1ccccc1Br	-1	-1	-6	39*	-15	4
C=CCN1C(=O)C(C)NC1=S (stereo unspecified)	.	.	6	5	.	1
COc1cc(NC(=O)[C@@H](NC(=O)c2ccco2)C(C)C)c(OC)cc1NC(=O)c1ccccc1	-2	-1	3	0	1	3
CC1(C)Cc2c(ccc3ccccc23)C2=C(C(=O)N3CCCC3)C(=O)C(=O)N21	.	.	18*	-4	.	-2
CCN(CC)CCCNC(=O)c1cc(-c2ccccc2)c(N2CCCCC2)s1	5	1	-5	-19	-3	4
COC(=O)[C@@H]1C[C@@]2(O)[C@@H](O)[C@@H](O)[C@@H](O)C[C@H]2N1Cc1ccc(C(F)(F)F)cc1	0	0	4	3	-1	1
O=C(NC(=S)N1CCCCC1c1cccnc1)c1ccc(F)cc1 (stereo unspecified)	1	0	1	8	-2	2
CC(Oc1ccc2c(-c3ccccc3)cc(=O)oc2c1)C(=O)O (stereo unspecified)	0	-1	-12	27*	-3	0
CCCCCCCC1CC(=O)C=C(C)C1C(=O)OCC (stereo unspecified)	-2	-2	12*	-1	-8	-1
CCCCOCCCNc1ncnc2c1[nH]c1ccccc12	19	13	-28	31*	-8	21

Screening data from PubChem BioAssay.
